The source of these data is article PMC8137654 (Bioconjugate chemistry, 2021).

The target of data set [1] is T1, Ctsk (Homo sapiens, UniProt P43235).
T1 sequence (P43235 115-329): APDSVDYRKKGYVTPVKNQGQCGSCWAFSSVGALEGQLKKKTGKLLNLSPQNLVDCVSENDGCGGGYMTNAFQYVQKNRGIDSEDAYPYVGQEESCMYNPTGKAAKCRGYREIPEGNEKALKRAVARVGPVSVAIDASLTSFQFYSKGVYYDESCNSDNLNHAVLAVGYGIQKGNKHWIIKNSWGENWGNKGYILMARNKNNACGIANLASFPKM
It counts as biochemical. In a few lines:
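Probe kept in solution at pH 7 with 20 nM initial human Ctsk. Ctsk inhibitor added to the assay mixture at 0, 1, 5, 10, 30, 50 or 100 nM (n = 3). Fluorescence followed over time through a 2 h incubation, with an enzyme-free control.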

A short description of data set [2]: Adsorption on hydroxyapatite and bone mineral.
Data set [3] concerns the target T1, Ctsk. The experiment in a line: Ctsk-induced fluorogenesis of OFS-1 pre-adsorbed on HAp with/without odanacatib. Format: biochemical. Particulars: HAp treated overnight with 0.5 μM OFS-1 in 50 mM acetate pH 5.5, washed; 20 nM Ctsk, 37 °C, 2 h. In a few lines: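 […] (HAp)-coated polystyrene wells soaked overnight in probe in acetate buffer, then washed repeatedly with water to remove unbound probe. Wells covered with human Ctsk, with Ctsk inhibitor at 0, 1, 5, 10, 30, 50 or 100 nM (n = 3). Fluorescence read at 1 min intervals in a plate reader at 37 °C.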

The test system of data set [4] is human osteoclasts. Description: Activation of OFS-1 adsorbed on HAp by resorbing human osteoclasts. Format: cell-based. Summed up: (§1)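 HAp […]-coated polystyrene wells were pre-treated with 5.0 μM OFS-1 and washed with PBS. They were then seeded with human osteoclasts, alone or co-cultured with RPMI-8226-Luc myeloma cells, with or without 30 nM odanacatib. Wells were imaged by bright-field and fluorescence microscopy (time-lapse video) for 24 h at 37 °C to record resorption pits and probe fluorescence.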

Data set [5] concerns the target T1, Ctsk. The experiment in a line: Kinetics of Ctsk-catalyzed OFS-1 activation in solution. It counts as biochemical.
For data set [6], the system named is osteoclasts co-cultured with RPMI-8226-Luc human multiple myeloma cells. The experiment in a line: Activation of OFS-1 on HAp by osteoclasts co-cultured with RPMI-8226-Luc cells. Format: cell-based. In a few lines: as §1
A short description of data set [7]: OFS-1 fluorescence in water without enzyme. Format: physicochemical. Particulars: 10 μM OFS-1 in water, 48 h, 37 °C.
In data set [8] the test system is RPMI-8226-Luc human multiple myeloma cells engrafted in NSG/BLT humanized mice. The experiment in a line: In vivo fluorescence imaging of multiple myeloma-induced osteolysis. On the set-up: species or system mouse. Summed up: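 NSG mice were co-grafted with human CD34+ hematopoietic stem cells, liver and thymus and irradiated (NSG/BLT). RPMI-8226-Luc cells (15×10^6 per mouse, 100 μL) were given by tail vein; controls received vehicle. Seven days later, 100 μL of 50 μM OFS-1 was injected retro-orbitally. In vivo fluorescence and bioluminescence imaging was done 3, 4 and 5 wk after cell injection, plus ex vivo micro-CT. Control n = 1, myeloma mice n = 3.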

In data set [9] the target is T1, Ctsk. Particulars: cited from earlier work.
The conditions of data set [10]: ref [14]; cited from earlier work.
For data set [11], the target named is T1, Ctsk. The following applies: reported value; ref [25]; cited from earlier work.

“Also recorded” adds a separate entry of the source. Non-standard residues stand in square brackets, D forms with d. Residues, ends and D or L forms follow the SMILES beside them. ξ: configuration not given here. *: point of attachment. X1 = COc1cc(N=Nc2ccccc2[N+](=O)[O-])c(C)cc1N=Nc1ccc(N(C)CCCC(=O)*)cc1; X2 = O=C(O)c1cc(C(=O)*)ccc1-c1c2ccc(=O)cc-2oc2cc(O)ccc12; X3 = O=P(O)(O)C(O)(CCN*)P(=O)(O)O; ξH = NC(Cc1c[nH]cn1)C(=O)O; ξQ = NC(=O)CCC(N)C(=O)O; ξP = O=C(O)C1CCCN1; βAla = NCCC(=O)O

Turning to `COc1cc(N=Nc2ccccc2[N+](=O)[O-])c(C)cc1N=Nc1ccc(N(C)CCCC(=O)NCC(=O)NC(Cc2c[nH]cn2)C(=O)N2CCCC2C(=O)NCC(=O)NCC(=O)N2CCCC2C(=O)NC(CCC(N)=O)C(=O)NCC(=O)NCCC(=O)N[C@@H](CCCCNC(=O)c2ccc(-c3c4ccc(=O)cc-4oc4cc(O)ccc34)c(C(=O)O)c2)C(=O)NCCC(O)(P(=O)(O)O)P(=O)(O)O)cc1` (stereo partly drawn) [OFS-1] (X1-G[ξH][ξP]GG[ξP][ξQ]G[βAla]K(X2)-X3), in data set [1] (OFS-1 0.5 μM, 20 nM Ctsk, in solution, pH 7), the “time-course of OFS-1 fluorescent activity” value is “fluorescent activity was immediately observed within 10 min and reached a plateau thereafter”. Further, the “OFS-1 fluorescence without enzyme” value in [1] (control lacking enzyme, 2 h incubation) was “essentially unchanged”. Moreover, the “adsorption on HAp and bone mineral” value in data set [2] was “avidly adsorbed by hydroxyapatite (HAp) and bone mineral surfaces; also recorded: strongly and specifically binds to bone surfaces”. Also, in [3], the “Ctsk-dependent fluorescence of HAp-adsorbed OFS-1” value is listed as “time-course increase of fluorescent intensity; also recorded: Bright Ctsk-dependent fluorescence was again observed”. The “OFS-1 fluorescence without osteoclasts” value in [4] (control wells, 5.0 μM OFS-1, not seeded with osteoclasts) is “not significantly fluorescent”. Besides, the “dependence of fluorescence intensity on OFS-1 concentration” value in data set [5] (25 nM human Ctsk, 50 mM sodium acetate pH 5.5, 2.5 mM EDTA, 1 mM DTT, 37 °C, Supplementary Figure S3) was “depended linearly on the OFS-1 concentration up to 1 μM”. The “catalytic efficiency (kcat/Km)” value in [5] (Ctsk 2.5 nM (Fig. 2), 50 mM NaOAc pH 5.5, 37 °C) is 0.97 × 10^5 M-^1 s-^1. Moreover, the “fluorescence on exposure to Ctsk” value in data set [5] (Ctsk 2.5–20 nM, in solution or pre-adsorbed on HAp) is given as “strong fluorescence”. Besides, the “cleavage efficiency relative to Abz-HPGGPQ-EDN2Ph (less efficient)” value in data set [5] (OFS-1 vs literature value of Abz-HPGGPQ-EDN2Ph, ref [25] for the comparator) is “only fourfold less efficiently”. For the same molecule, in data set [6] (OFS-1 5.0 μM pre-treated HAp wells, osteoclasts + RPMI-8226-Luc), the “OFS-1 fluorescent signal in co-culture” value is given as “robust activation of OFS-1 fluorescent signals”. Further, the “OFS-1 fluorescent signal compared to solitary osteoclasts” value in data set [6] (osteoclasts + RPMI-8226-Luc vs solitary osteoclasts) is on record as “increased by RPMI-8226-Luc cells”. The “extrinsic fluorescence in water without enzyme” value in data set [7] is “virtually undetectable”. Moreover, the “time from which distinct in vivo fluorescent signal was detected” value in [8] (100 μL of 50 μM OFS-1 retro-orbital, weeks after RPMI-8226-Luc cell injection) worked out at 4 wk. Also, in data set [8] (NSG/BLT humanized mice injected with RPMI-8226-Luc cells), the “detection relative to myeloma cell luminescence” value is given as “before the co-localized luminescence of the myeloma cells could be detected”. Further, the “in vivo OFS-1 signal relative to tumor site / osteolysis lesions” value in data set [8] (another mouse, cervical area, post-mortem micro-CT) is “extensive osteolysis lesions (arrows), which corresponded to the sentinel OFS-1 signal; also recorded: a strong fluorescent signal was detected at (and extending beyond) the bioluminescent tumor site”. In [8] (physiological level of bone resorption, control n = 1), the “in vivo OFS-1 signal in control animals” value is given as “did not show the OFS-1 signal”.

For HPGGPQ, the “cleavage by Ctsk” value in [9] (ref [24]) is “selectively cleaved by Ctsk”. In data set [9] (well-established cleavage site, no reference at this place), the “Ctsk cleavage site (original peptide)” value is “Gly-Gly bond”.

For the molecule `NCCC(O)(P(=O)(O)O)P(=O)(O)O` [pamidronate], the bone-affinity result in [10] was “high bone-affinity”.

Consider `NCCCC(O)(P(=O)(O)O)P(=O)(O)O` [alendronate], for which the bone-affinity entry in data set [10] is “high bone-affinity”.

Regarding `CC(C)(F)C[C@H](N[C@@H](c1ccc(-c2ccc(S(C)(=O)=O)cc2)cc1)C(F)(F)F)C(=O)NC1(C#N)CC1` [odanacatib], the “pit formation by osteoclasts with odanacatib” value in data set [4] (30 nM odanacatib) is “pit formation was again observed”. For the same molecule, in [4] (30 nM odanacatib (Figure S9)), the “osteoclast-induced OFS-1 fluorescence with odanacatib” value is reported as “fluorescence was suppressed”. The “OFS-1 fluorescent signal in co-culture with odanacatib” value in data set [6] (30 nM odanacatib) is listed as “effectively inhibited”.

Regarding Abz-HPGGPQ-EDN2Ph, the catalytic efficiency in data set [11] was 426000 M⁻¹ s⁻¹.
